# Tests used:
# Mus musculus [1] = test: Dose below which no catalepsy was observed at any time period (following p.o. dosing); assay type: functional
# Outline: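 CFW mice (21-23 g), three per group, dosed orally in water or 0.5% carboxymethylcellulose. Checked at 0.25, 2.5 and 5.0 h for holding one hind limb on a 2-cm rubber bung and staying on a vertical grid, judged against a control by a trained observer.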
# [2] = target: Muscarinic acetylcholine receptor; test: Compound was evaluated for the inhibition of [3H]QNB binding to Muscarinic acetylcholine receptor from male Olac rat brain.
# Rattus norvegicus [3] = test: Rotarod response in rat to assess muscular incoordination (following p.o. dosing); assay type: functional
# Outline: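 Male Olac-Wistar rats (140-150 g), five per group, fed ad libitum, dosed orally. Tested 1 and 2 h later on a horizontal rod (2 rpm, 32 mm diameter), maximum 30 s. Mean time compared with vehicle controls by Mann-Whitney U test, significant at p < 0.05.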
# Mus musculus [4] = test: Compound administered perorally was evaluated for the hypothermia (rectal temperature) in mice; assay type: functional
# Outline: (§1)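 Groups of three CFW mice (21-23 g) received oral compound in water or 0.5% carboxymethylcellulose. Rectal temperature was taken at 0.25, 2.5 and 5.0 h. Mean change from the group's initial mean was summed over the three times. Hypothermia scored if the summed reduction was >4 °C.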
# Rattus norvegicus [5] = test: Compound administered perorally was evaluated for the conditioned avoidance response in rats; assay type: functional
# Outline: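 Olac-Wistar rats (120-130 g) trained to cross a shuttle box on a 5-s buzzer, with mild shock if no response within 1 s after it ends. Only high-responders used. Groups of five were dosed orally in water or 0.5% carboxymethylcellulose 1 h 50 min before testing. After 10-min habituation they were tested 20 min. Blockade = shocks as % of stimuli presented.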
# [6] = target: D(2) dopamine receptor (Bos taurus) (UniProt P20288); test: Inhibition of [3H]spiperone binding to Dopamine receptor D2 from calf caudate
# Mus musculus [7] = test: Compound administered perorally was evaluated for the hypothermia (rectal temperature ) in mice; assay type: functional; outline: as §1
# [8] = target: D(2) dopamine receptor (Bos taurus) (UniProt P20288); test: Inhibition of [3H]spiperone binding to dopamine receptor D2 from calf caudate
# [9] = target: Muscarinic acetylcholine receptor; test: Inhibition of [3H]QNB binding to muscarinic cholinergic receptor from male Olac rat brain.
IC50 [2],IC50 [6],IC50 [8],IC50 [9],Structure (SMILES),EDmin (Mus musculus [1]),ED (Rattus norvegicus [3]),EDmin (Mus musculus [4]),ED (Rattus norvegicus [5]),EDmin (Mus musculus [7])
> 100 µM,> 10 µM,–,–,CN1CCN(C2=Nc3ccc(Cl)cc3Nc3nn(C)cc32)CC1,>400 mg/kg,>50 mg/kg,100 mg/kg,>50 mg/kg,–
> 100 µM,> 100 µM,–,–,Cn1cc2c(n1)Nc1ccc(F)cc1N=C2N1CCOCC1,>400 mg/kg,>50 mg/kg,200 mg/kg,>50 mg/kg,–
> 10 µM,2.5 µM,–,–,CCCCCCCCCCn1cc2c(n1)Nc1ccc(Cl)cc1N=C2N1CCN(C)CC1,>400 mg/kg,>50 mg/kg,–,>50 mg/kg,>400 mg/kg
–,> 1 µM,–,–,CN1CCN(C2=Nc3cc(I)ccc3Nc3nn(C)cc32)CC1,50 mg/kg,25 mg/kg,50 mg/kg,>20 mg/kg,–
> 10 µM,> 10 µM,–,–,Cn1cc2c(n1)Nc1ccc(F)cc1N=C2N1CCCCC1,>400 mg/kg,>50 mg/kg,400 mg/kg,50 mg/kg,–
–,> 10 µM,–,–,Cc1c2c(nn1C)C(N1CCN(C)CC1)=Nc1cc(F)ccc1N2,–,–,–,–,–
6.1 µM,> 10 µM,–,–,CN(C)CCNC1=Nc2cc(F)ccc2Nc2nn(C)cc21,>400 mg/kg,>50 mg/kg,>400 mg/kg,>50 mg/kg,–
> 100 µM,> 10 µM,–,–,CN1CCN(C2=Nc3cc(S(C)(=O)=O)ccc3Nc3nn(C)cc32)CC1,>200 mg/kg,>50 mg/kg,>200 mg/kg,–,–
> 100 µM,> 10 µM,–,–,CCOC(=O)N1CCN(C2=Nc3cc(F)ccc3Nc3nn(C)cc32)CC1,>200 mg/kg,>50 mg/kg,>200 mg/kg,>50 mg/kg,–
> 100 µM,> 10 µM,–,–,Cn1cc2c(n1)Nc1ccc(Cl)cc1N=C2N,>25 mg/kg,>50 mg/kg,25 mg/kg,>25 mg/kg,–
–,–,3.3 µM,> 10 µM,CC(C)Cn1cc2c(n1)Nc1ccc(Cl)cc1N=C2N1CCN(C)CC1,200 mg/kg,>50 mg/kg,50 mg/kg,>50 mg/kg,–
> 10 µM,5.2 µM,–,–,Cn1cc2c(n1)Nc1ccc(F)cc1N=C2N1CCNCC1,>400 mg/kg,>50 mg/kg,–,>50 mg/kg,200 mg/kg
> 1 µM,3.8 µM,–,–,CCn1cc2c(n1)Nc1cc(Cl)c(Cl)cc1N=C2N1CCN(C)CC1,200 mg/kg,20 mg/kg,50 mg/kg,>20 mg/kg,–
–,–,0.76 µM,21 µM,CN1CCN(C2=Nc3cc(F)c(F)cc3Nc3nn(C)cc32)CC1,>200 mg/kg,>50 mg/kg,25 mg/kg,50 mg/kg,–
–,–,> 10 µM,> 1 µM,Cn1cc2c(n1)Nc1ccc(F)cc1N=C2N1CC[N+](C)([O-])CC1,100 mg/kg,>50 mg/kg,50 mg/kg,>50 mg/kg,–
> 10 µM,1.6 µM,–,–,CN1CCN(C2=Nc3cc(C(F)(F)F)ccc3Nc3nn(C)cc32)CC1,200 mg/kg,>30 mg/kg,50 mg/kg,25 mg/kg,–

# The next lines start with the molecule.
Structure (SMILES),IC50 [2],IC50 [6],IC50 [8],IC50 [9],EDmin (Mus musculus [1]),ED (Rattus norvegicus [3]),EDmin (Mus musculus [4]),ED (Rattus norvegicus [5]),EDmin (Mus musculus [7])
CCn1cc2c(n1)Nc1ccc(Cl)cc1N=C2N1CCN(C)CC1,–,–,0.34 µM,> 1 µM,>400 mg/kg,20 mg/kg,6.25 mg/kg,>15 mg/kg,–
CN1CCN(C2=Nc3cccc(Cl)c3Nc3nn(C)cc32)CC1,> 100 µM,4.7 µM,–,–,184 mg/kg,>50 mg/kg,184 mg/kg,>50 mg/kg,–
CN1CCN(C2=Nc3cc(C(=O)c4ccccc4)ccc3Nc3nn(C)cc32)CC1,> 1 µM,> 10 µM,–,–,>400 mg/kg,>50 mg/kg,>400 mg/kg,>50 mg/kg,–
CN1CCN(C2=Nc3c(Cl)cccc3Nc3nn(C)cc32)CC1,> 100 µM,0.86 µM,–,–,>400 mg/kg,>50 mg/kg,25 mg/kg,>50 mg/kg,–
CN1CCN(C2=Nc3cc(Cl)ccc3Nc3nn(C4CCCC4)cc32)CC1,–,–,0.14 µM,> 10 µM,>400 mg/kg,>50 mg/kg,50 mg/kg,50 mg/kg,–
Cn1cc2c(n1)Nc1ccc(F)cc1N=C2N1CCN(CCO)CC1,> 100 µM,5.1 µM,–,–,>200 mg/kg,>50 mg/kg,>200 mg/kg,>50 mg/kg,–
CN1CCN(C2=Nc3cc(Cl)c(Cl)cc3Nc3nn(C)cc32)CC1,> 1 µM,> 10 µM,–,–,50 mg/kg,>50 mg/kg,–,>20 mg/kg,25 mg/kg
Cn1cc2c(n1)Nc1ccc(F)cc1N=C2N1CCN(CC2CC2)CC1,> 10 µM,0.9 µM,–,–,100 mg/kg,30 mg/kg,50 mg/kg,>15 mg/kg,–
Cc1nn(C)c2c1Nc1ccc(F)cc1N=C2N1CCN(C)CC1,> 100 µM,> 10 µM,–,–,>200 mg/kg,>50 mg/kg,>200 mg/kg,>50 mg/kg,–
CN1CCN(C2=Nc3cc(F)ccc3Nc3nn(-c4ccccc4)cc32)CC1,–,2.6 µM,–,> 10 µM,>200 mg/kg,>50 mg/kg,>200 mg/kg,50 mg/kg,–
Cn1cc2c(n1)Nc1ccc(F)cc1N=C2N1CCN(Cc2ccccc2)CC1,> 100 µM,2.7 µM,–,–,>200 mg/kg,50 mg/kg,50 mg/kg,>50 mg/kg,–
CN1CCN(C2=Nc3cc(F)ccc3Nc3nn(C)c(-c4ccccc4)c32)CC1,–,–,2.1 µM,> 100 µM,>400 mg/kg,>50 mg/kg,200 mg/kg,>50 mg/kg,–
CN1CCN(C2=Nc3cc(F)ccc3Nc3nn(Cc4ccccc4)cc32)CC1,–,–,0.4 µM,> 100 µM,>400 mg/kg,>50 mg/kg,100 mg/kg,50 mg/kg,–
